Reference: ChEMBL document CHEMBL3124872, “Discovery and early development of TMC647055, a non-nucleoside inhibitor of the hepatitis C virus NS5B polymerase” (J Med Chem, 2014)
Active and inactive are the calls of the source. The calls are words filed in the database; no cut-off is given here.

Tests used:
[1] = tested on: Hepatitis C virus; test: Antiviral activity against Hepatitis C virus genotype 2a infected in human HuH7 by transient replicon assay; assay type: functional, organism-based, Hepacivirus hominis; details: Huh-7
Outline: (§1)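 Transient replicon assay using chimeric replicons whose NS5B region is derived from patient isolates of the stated genotype.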

[2] = tested on: Hepatitis C virus; test: Antiviral activity against Hepatitis C virus harboring NS5B M414T mutant infected in human HuH7 by luciferase reporter gene assay; assay type: functional, organism-based; details: Hepacivirus hominis; Huh-7
[3] = tested on: Hepatitis C virus; test: Antiviral activity against Hepatitis C virus harboring […] D168V mutant infected in human HuH7 by luciferase reporter gene assay; assay type: functional, organism-based; details: Hepacivirus hominis; Huh-7
[4] = tested on: Hepatitis C virus; test: Antiviral activity against Hepatitis C virus harboring […] R155K mutant infected in human HuH7 by luciferase reporter gene assay; assay type: functional, organism-based; details: Hepacivirus hominis; Huh-7
[5] = Selectivity ratio of EC50 for Hepatitis C virus genotype 2a to EC50 for wild-type Hepatitis C virus Con 1b; assay type: functional
Outline: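 Transient replicon assay using chimeric replicons carrying NS5B from genotype 2a or 2b patient isolates. EC50 was compared with that against the genotype 1b replicon.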

[6] = Binding affinity to Hepatitis C virus genotype 1a NS5B by surface plasmon resonance analysis; parameters: species or system Hepatitis C virus subtype 1a
Outline: (§2)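 Surface plasmon resonance binding to NS5B polymerase of the stated genotype; association and dissociation rate constants measured, from which Kd and residence half-life were derived; median Kd reported.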

[7] = tested on: Hepatitis C virus; test: Antiviral activity against Hepatitis C virus genotype 1b harboring NS5B NNI-1 site P495L mutant infected in human HuH7 by luciferase reporter gene assay relative to wild-type HCV genotype 1b; assay type: functional, Hepacivirus hominis, Huh-7
[8] = tested on: Hepatitis C virus; test: Antiviral activity against Hepatitis C virus genotype 1a infected in po dosed human assessed as decrease in HCV RNA level administered bid for 5 days followed by morning dose on day 6; assay type: functional, organism-based; details: Hepacivirus hominis; subtype 1a
Outline: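 HCV genotype 1-infected patients received oral b.i.d. doses of 500 mg or 1000 mg in a hydroxypropyl-β-cyclodextrin vehicle for 5 days, plus a morning dose on day 6. The read-out was the median maximum decrease in HCV RNA from baseline in GT1a patients with data up to Day 6.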

[9] = tested on: Hepatitis C virus; test: Antiviral activity against Hepatitis C virus genotype 1b infected in human HuH7 assessed as suppression of formation of resistant colonies at 1.5 uM preincubated for 2 weeks followed by 3 week rebound phase by RT-PCR analysis; assay type: functional, organism-based; details: Hepacivirus hominis, Huh-7
Outline: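 Huh7-Luc genotype 1b replicon cells were incubated for 14 days with the NNI alone (up to 3.75 μM), with TMC435 alone, or with both. A 3-week rebound phase without inhibitor followed, tracking replicon RNA clearance. A parallel colony formation run exposed the cells for 2−3 weeks and scored resistant colonies.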

[10] = tested on: Hepatitis C virus subtype 1b
[11] = tested on: Hepatitis C virus; test: Antiviral activity against Hepatitis C virus genotype 1a infected in human assessed as log10 reduction in HCV RNA level at 1000 mg, po bid for 5 days followed by morning dose on day 6 relative to control; assay type: functional, Hepacivirus hominis, subtype 1a
Outline: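 Oral b.i.d. dosing of HCV genotype 1-infected patients at 500 mg or 1000 mg for 5 days, plus a morning dose on day 6, in hydroxypropyl-β-cyclodextrin vehicle. Read-out was the median maximum decrease in plasma HCV RNA from baseline (log10), using patients with HCV RNA data available up to Day 6.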

[12] = tested on: Homo sapiens; test: Toxicity in HCV genotype 1-infected patient assessed as grade-4 adverse events at 500 to 1000 mg, po bid for 5 days followed by morning dose on day 6; assay type: organism-based; details: in vivo, 120 h
Outline: (§3)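 HCV genotype 1-infected patients given oral b.i.d. doses of 500 or 1000 mg for 5 days plus a morning dose on day 6, in hydroxypropyl-β-cyclodextrin vehicle; adverse events with grading, laboratory parameters, vital signs, food consumption, appetite and ECG monitored.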

[13] = tested on: Hepatitis C virus; test: Antiviral activity against Hepatitis C virus harboring […] L31V mutant infected in human HuH7 by luciferase reporter gene assay; assay type: functional, organism-based; details: Hepacivirus hominis; Huh-7
[14] = Inhibition of His6-tagged Hepatitis C virus Con 1b NS5B delta21 RNA dependent RNA polymerase expressed in Escherichia coli Rosetta 2 (DE3) after 2 hrs by primer-dependent transcription assay in presence of 5'-biotinylated rG13 primer
[15] = tested on: Hepatitis C virus; test: Antiviral activity against Hepatitis C virus harboring […] Y93H mutant infected in human HuH7 by luciferase reporter gene assay; assay type: functional, organism-based; details: Hepacivirus hominis; Huh-7
[16] = Drug uptake in Sprague-Dawley rat liver at 10 mg/kg, po after 7 hrs; assay type: ADME, organism-based; parameters: dose 10 mg/kg, route oral; details: read-out: Drug uptake
[17] = tested on: Rattus norvegicus; test: Toxicity in rat assessed as decrease in body weight at 1000 mg/kg/day after 5 days; assay type: organism-based; details: in vivo, 120 h
[18] = tested on: Hepatitis C virus; test: Antiviral activity against Hepatitis C virus genotype 1b infected in human HuH7 assessed as rebound of replicon RNA at 3.75 uM preincubated for 2 weeks followed by 3 week rebound phase by RT-PCR analysis; assay type: functional, organism-based; details: Hepacivirus hominis, Huh-7
Outline: (§4)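 Clearance-and-rebound test in Huh7-Luc genotype 1b replicon cells. Cells were incubated with inhibitor (3.75 μM alone) for 14 days, then held for a 3-week rebound phase without inhibitor. Replicon RNA was followed for clearance and rebound.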

[19] = tested on: Homo sapiens; test: Toxicity in HCV genotype 1-infected patient assessed as effect on ECG profile at 500 to 1000 mg, po bid for 5 days followed by morning dose on day 6; assay type: organism-based; details: in vivo, 120 h; outline: as §3
[20] = Binding affinity to Hepatitis C virus genotype 4a NS5B by surface plasmon resonance analysis; parameters: species or system Hepatitis C virus subtype 4a; outline: as §2
[21] = tested on: Homo sapiens; test: Toxicity in HCV genotype 1-infected patient assessed as gastrointestinal side-effects at 500 to 1000 mg, po bid for 5 days followed by morning dose on day 6; assay type: organism-based; details: in vivo, 120 h; outline: as §3
[22] = tested on: Hepatitis C virus; test: Antiviral activity against Hepatitis C virus genotype 1b infected in human HuH7 cells after 72 hrs by luciferase reporter gene assay in presence of 40% human plasma relative to control; assay type: functional, Hepacivirus hominis, Huh-7
[23] = Toxicity in rat after 5 days; assay type: organism-based; details: in vivo
[24] = tested on: Homo sapiens; test: Toxicity in HCV genotype 1-infected patient assessed as effect on appetite at 500 to 1000 mg, po bid for 5 days followed by morning dose on day 6; assay type: organism-based; details: in vivo, 120 h; outline: as §3
[25] = tested on: Hepatitis C virus; test: Antiviral activity against Hepatitis C virus genotype 1b infected in human HuH7 by transient replicon assay; assay type: functional, organism-based, Hepacivirus hominis; details: Huh-7; outline: as §1
[26] = tested on: Hepatitis C virus; test: Antiviral activity against Hepatitis C virus genotype 1b infected in human HuH7 assessed as clearance of replicon cells at 3.75 uM preincubated for 2 weeks followed by 3 week rebound phase by RT-PCR analysis; assay type: functional, organism-based; details: Hepacivirus hominis, Huh-7; outline: as §4
[27] = Binding affinity to Hepatitis C virus genotype 5a NS5B by surface plasmon resonance analysis; parameters: species or system Hepatitis C virus subtype 5a; outline: as §2
[28] = Binding affinity to Hepatitis C virus genotype 6a NS5B by surface plasmon resonance analysis; parameters: species or system Hepatitis C virus subtype 6a; outline: as §2
[29] = Cytotoxicity against human MT4 cells; assay type: cell-based
[30] = tested on: Hepatitis C virus; test: Antiviral activity against wild-type Hepatitis C virus Con 1b infected in human HuH7 by transient replicon assay; assay type: functional, organism-based, Hepacivirus hominis; details: isolate Con1, Huh-7
[31] = Binding affinity to Hepatitis C virus genotype 2b NS5B by surface plasmon resonance analysis; parameters: species or system Hepatitis C virus subtype 2b; outline: as §2
[32] = tested on: Hepatitis C virus; test: Antiviral activity against Hepatitis C virus genotype 1a infected in human HuH7 by transient replicon assay; assay type: functional, organism-based, Hepacivirus hominis; details: subtype 1a, Huh-7; outline: as §1
[33] = tested on: Hepatitis C virus; test: Antiviral activity against Hepatitis C virus harboring NS5B S282T mutant infected in human HuH7 by luciferase reporter gene assay; assay type: functional, organism-based; details: Hepacivirus hominis; Huh-7
[34] = Binding affinity to Hepatitis C virus genotype 1b NS5B by surface plasmon resonance analysis; parameters: species or system Hepatitis C virus subtype 1b; outline: as §2

SMILES: COc1ccc2c(c1)C=C1Cn3c-2c(C2CCCCC2)c2ccc(cc23)C(=O)NS(=O)(=O)N(C)CCOCCN(C)C1=O [TMC-647055]
- EC50 [1]: 12.5 µM
- Activity [2]: Active
- Activity [3]: Active
- Activity [4]: Active
- Ratio EC50 [5]: >200
- Kd [6]: 0.0073 µM
- fold change (FC) [7]: 371
- Activity [8]: Dose-dependent effect
- Activity [9]: Active
- T1/2 [10]: 2.17 h
- FC [11]: 2.4
- Activity [12]: Non-toxic
- Activity [13]: Active
- IC50 [14]: 0.034 µM
- Activity [15]: Active
- concentration at 7 h [16]: 7800 ng/g
- Activity [17]: Toxic
- Activity [18]: inactive
- Activity [19]: Non-toxic
- Kd [20]: 0.002 µM
- Activity [21]: Toxic
- fold change (FC) [22]: 9
- NOAEL at 120 h [23]: ≤ 1000 mg/kg/day
- Activity [24]: Non-toxic
- EC50 [25]: 0.027 µM
- Activity [26]: inactive
- Kd [27]: 0.021 µM
- Kd [28]: 0.03 µM
- CC50 [29]: 28.9 µM
- EC50 [30]: 0.051 µM
- Kd [31]: 0.88 µM
- EC50 [32]: 0.048 µM
- Activity [33]: Active
- Kd [34]: 0.0039 µM
